Source: ChEMBL document CHEMBL1122130, “Nonsteroidal antiinflammatory agents. 1. 10,11-Dihydro-11-oxodibenz[b, f]oxepinacetic acids and related compounds” (J Med Chem, 1982)

How the values were obtained:
[1] = organism: Mus musculus; experiment: Effective dose for analgesic activity in mice; assay type: functional
In short: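 Female ddN mice (18-22 g; 5-15 per dose) received compound in 0.5% aqueous tragacanth. Writhing was induced by intraperitoneal 0.03% phenylquinone, and writhes were counted over 15 min. ED50 was calculated by Litchfield–Wilcoxon.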

[2] = tested on: Rattus norvegicus; experiment: Effective dose for antiinflammatory activity in carrageenan paw edema assay in rats after oral administration; assay type: functional
In short: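 Male Wistar rats (120-150 g; 5-10 per dose) were dosed orally in 0.5% aqueous tragacanth. Edema was induced by subcutaneous injection of 1% aqueous carrageenan into the left hind paw.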

[3] = Lethal dose determined in rats when administered perorally; assay type: toxicity, organism-based; conditions: rat, in vivo, po
In short: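 Male Wistar rats (150-230 g), dosed orally with compound dissolved or suspended in 0.5% aqueous tragacanth. LD50 taken from mortality over 7 days and calculated by the Litchfield-Wilcoxon method.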

[4] = tested on: Rattus norvegicus; experiment: Compound was evaluated for the induction no of gastric ulcers in rats when administered perorally; assay type: functional, Stomach
In short: (§1)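 Male Wistar rats were fasted 24 h and given compound once orally in 0.5% aqueous tragacanth. Stomachs were removed 6 h later and examined macroscopically. UD50 (dose causing ulcers in 50% of rats) was taken from each compound's regression line.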

[5] = tested on: Rattus norvegicus; experiment: Compound was evaluated for the induction of gastric ulcers in rats after oral administration; assay type: functional; conditions: Stomach; in short: as §1
[6] = organism: Rattus norvegicus; experiment: Antipyretic activity measured as yeast induced fever assay in rats; assay type: functional
In short: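 Male Wistar rats (350-500 g); hyperthermia induced by subcutaneous injection of 15% yeast suspension. Test compounds dissolved or suspended in 0.5% aqueous tragacanth and administered. ED50 calculated by the Litchfield–Wilcoxon method.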

[7] = organism: Rattus norvegicus; experiment: Analgesic activity measured as silver nitrate induced arthritic pain in rats; assay type: functional
In short: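 Pain in the arthritic rat paw was provoked with silver nitrate. Compounds were given in 0.5% aqueous tragacanth, and ED50 was calculated by the Litchfield–Wilcoxon method.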

[8] = tested on: Rattus norvegicus; experiment: compound was evaluated for the induction no of gastric ulcers in rats when administered perorally; assay type: functional, Stomach; in short: as §1

| SMILES | ED50 [1] | ED50 [2] | also measured |
| --- | --- | --- | --- |
| O=C(O)Cc1ccc2c(c1)C(=O)Cc1cc(F)ccc1O2 | > 100 mg/kg | ≥ 80 mg/kg | – |
| O=C(O)Cc1ccc2c(c1)C=Cc1ccc(Cl)cc1O2 | 9.53 mg/kg | 61.4 mg/kg | – |
| O=C(O)Cc1ccc2c(c1)C(O)Cc1cc(F)ccc1O2 (stereo not given) | > 100 mg/kg | > 80 mg/kg | – |
| O=C(O)Cc1ccc2c(c1)Oc1ccccc1NC2=O | > 100 mg/kg | > 80 mg/kg | – |
| O=C(O)Cc1ccc2c(c1)C(O)Cc1cc(Cl)ccc1O2 (stereo not given) | > 100 mg/kg | > 80 mg/kg | – |
| O=C(O)Cc1ccc2c(c1)Oc1ccccc1CC2=O | ≥ 100 mg/kg | 56.9 mg/kg | – |
| Cc1ccc2c(c1)CC(=O)c1cc(C(C)C(=O)O)ccc1S2 (stereo not given) | 3.1 mg/kg | – | LD50 [3]: > 100 mg/kg; UD50 [4]: 11.3 mg/kg |
| O=C(O)Cc1ccc2c(c1)C(O)Cc1ccccc1O2 (stereo not given) | 44.6 mg/kg | 24.3 mg/kg | – |
| Cc1ccc2c(c1)C=Cc1cc(CC(=O)O)ccc1O2 | > 100 mg/kg | > 80 mg/kg | – |
| O=C(O)Cc1ccc2c(c1)C(=O)Cc1cc(Cl)ccc1O2 | ≥ 100 mg/kg | ≥ 80 mg/kg | – |
| Cc1ccc2c(c1)CC(O)c1cc(CC(=O)O)ccc1O2 (stereo not given) | > 100 mg/kg | > 80 mg/kg | – |
| O=C(O)Cc1ccc2c(c1)C(=O)Cc1ccccc1O2 | 34.4 mg/kg | 10.8 mg/kg | – |
| CC(C(=O)O)c1ccc2c(c1)C(=O)Cc1ccccc1O2 (stereo not given) | 17.8 mg/kg | – | – |
| CC(C(=O)O)c1ccc2c(c1)C(=O)Nc1ccccc1O2 (stereo not given) | > 100 mg/kg | > 80 mg/kg | – |
| O=C(O)Cc1ccc2c(c1)C=Cc1ccccc1O2 | > 100 mg/kg | 28.3 mg/kg | – |
| Cc1ccc2c(c1)CC(=O)c1cc(CC(=O)O)ccc1O2 | 13.8 mg/kg | – | – |

| SMILES | ED50 [1] | ED50 [2] | also measured |
| --- | --- | --- | --- |
| O=C(O)Cc1ccc2c(c1)C=Cc1cc(Cl)ccc1O2 | > 100 mg/kg | > 80 mg/kg | – |
| O=C(O)Cc1ccc2c(c1)C(=O)Cc1ccc(Cl)cc1O2 | > 100 mg/kg | ≥ 80 mg/kg | – |
| O=C(O)Cc1ccc2c(c1)C(=O)Nc1ccccc1O2 | > 100 mg/kg | > 80 mg/kg | – |
| CC(C(=O)O)c1ccc2c(c1)C(O)Cc1ccccc1O2 (stereo not given) | > 100 mg/kg | > 80 mg/kg | – |
| O=C(O)Cc1ccc2c(c1)Oc1ccccc1CC2O (stereo not given) | > 100 mg/kg | > 80 mg/kg | – |
| Cc1ccc2c(c1)C=Cc1cc(C(C)C(=O)O)ccc1S2 (stereo not given) | > 100 mg/kg | > 80 mg/kg | – |
| O=C(O)Cc1ccc2c(c1)C(O)Cc1ccc(Cl)cc1O2 (stereo not given) | > 100 mg/kg | > 80 mg/kg | – |
| O=C(O)Cc1ccc2c(c1)C=Cc1cc(F)ccc1O2 | > 100 mg/kg | > 80 mg/kg | – |
| O=C(O)Cc1ccc2c(c1)Oc1ccccc1C=C2 | > 100 mg/kg | > 80 mg/kg | – |
| CC(C(=O)O)c1ccc2c(c1)C=Cc1ccccc1O2 (stereo not given) | > 100 mg/kg | ≥ 80 mg/kg | – |
| Cc1ccc2c(c1)C=Cc1cc(C(C)C(=O)O)ccc1O2 (stereo not given) | > 100 mg/kg | > 80 mg/kg | – |
| Cc1ccc2c(c1)CC(O)c1cc(C(C)C(=O)O)ccc1S2 (stereo not given) | > 100 mg/kg | > 80 mg/kg | – |
| Cc1ccc2c(c1)CC(O)c1cc(C(C)C(=O)O)ccc1O2 (stereo not given) | > 100 mg/kg | > 80 mg/kg | – |
| Cc1ccc2c(c1)CC(=O)c1cc(C(C)C(=O)O)ccc1O2 (stereo not given) [BERMOPROFEN] | 6.51 mg/kg | – | LD50 [3]: 147 mg/kg; ED50 [5]: 13.8 mg/kg |
| COc1ccc2c(c1)c(CC(=O)O)c(C)n2C(=O)c1ccc(Cl)cc1 [INDOMETHACIN] | 0.62 mg/kg | – | LD50 [3]: 18.5 mg/kg; ED50 [6]: 0.22 mg/kg; ED50 [7]: 4.3 mg/kg; UD50 [8]: 8 mg/kg |
